RGS4 pot: potentiators or activators of RGS4 | HEK293 M3R/inducible RGS4, carbachol calcium flux Fluo4; active compounds read low | B-score at 10 µM | hit rate 0.92% among 310,000;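 active = B-score of the integrated calcium signal more than 4 SD below the library mean, with starting fluorescence not abnormally high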;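 note: negative B-score means reduced calcium response which marks RGS4 activation or potentiation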
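Assay system: Inducible-RGS4 HEK293 cells carrying M3 receptor | Schedule: Compound preincubation 20 min at room temperature before agonist | Signal: Kinetic calcium fluorescence imaging with Fluo4-AM dye, 2 µM | Read-out basis: B score from integrated fluorescence ratio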
MrgX1 antag: blocks BAM8-22 activation of human MrgX1 receptor; Q96LB2; MRGX1-HEK293 calcium flux, Fluo-4, BAM8-22 antagonism; active compounds read low; B-score at 10 µM; hit rate 1.3% among 310,000;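 active = calcium-response B-score plate-corrected more than 3 library SD below zero, starting fluorescence within 5 deviations, no agonist response on first addition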;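 note: peak minus trough fluorescence over baseline after final BAM8-22 challenge near maximal dose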
Target sequence (Q96LB2 whole entry, looked up): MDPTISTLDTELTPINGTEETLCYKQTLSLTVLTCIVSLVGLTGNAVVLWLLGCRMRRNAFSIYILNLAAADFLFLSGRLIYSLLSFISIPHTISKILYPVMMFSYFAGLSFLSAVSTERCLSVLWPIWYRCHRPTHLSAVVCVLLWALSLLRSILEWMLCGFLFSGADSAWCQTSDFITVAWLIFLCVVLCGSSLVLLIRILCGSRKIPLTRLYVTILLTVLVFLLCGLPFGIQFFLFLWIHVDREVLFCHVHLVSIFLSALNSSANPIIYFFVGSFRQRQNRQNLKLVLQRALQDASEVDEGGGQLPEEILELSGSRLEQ
MrgX1 ag: agonists of human MrgX1 receptor | Q96LB2 | B-score at 10 µM | hit rate 0.44% among 310,000 | MrgX1-HEK293 cells, Fluo-4 calcium fluorescence, agonist mode; active compounds read high;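 active = calcium response B-score plate-corrected fluorescence ratio at least 3 library SD, with starting fluorescence B-score inside 5 SD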
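Material: HEK293 cells stably expressing human MrgX1 receptor | Quantity: 15,000 cells per well | Times: Cells plated overnight, dye loaded 0.5 h 37 °C, 0.5 h room temperature | Measured by: Kinetic Fluo-4 NW fluorescence of intracellular calcium | Control set: Positive and negative controls per plate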
MrgX1 allo act: human MrgX1 positive allosteric modulation, primary screen | Q96LB2 | hit rate 0.63% among 310,000 | MrgX1-HEK293, Fluo-4 calcium flux, FDSS; active compounds read high | B-score at 10 µM;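 active = plate-corrected calcium response at least 3 library SD above typical, normal starting fluorescence, not activating the receptor alone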;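 note: compound read alongside a low EC10 to EC30 dose of BAM8-22 agonist; peak minus trough fluorescence over baseline measured at the second addition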
RGS4 block: human RGS4 inhibition; hit rate 0.45% among 310,000; AID 463165; B-score at 10 µM; HEK293 M3R/RGS4 inducible, Fluo-4 calcium flux; active compounds read high; triggered by carbachol at its EC20; P49798;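 active = B-score, a plate-corrected calcium signal, over three deviations above library mean, with baseline fluorescence within five deviations of library mean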;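 note: RGS4 expression induced by doxycycline in cells with stable M3 receptor; B-score is computed from the integrated fluorescence ratio over baseline after carbachol; higher B-score means a larger calcium signal and so more RGS4 inhibition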
Target sequence (P49798 whole entry, looked up): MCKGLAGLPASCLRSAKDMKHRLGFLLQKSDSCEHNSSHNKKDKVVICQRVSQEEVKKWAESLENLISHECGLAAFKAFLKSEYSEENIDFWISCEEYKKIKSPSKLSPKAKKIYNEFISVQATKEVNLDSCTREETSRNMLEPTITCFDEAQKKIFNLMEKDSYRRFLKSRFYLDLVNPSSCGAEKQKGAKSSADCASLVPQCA
MrgX1 antag conf: confirmation of human MrgX1 receptor antagonists; shares compounds with MrgX1 antag; MrgX1-HEK293, BAM8-22 calcium flux, Fluo-4; active compounds read low; remaining BAM8-22 calcium response % of control (active compounds read low), % at 10 µM; hit rate 19% among 2,300; AID 602420;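 active = remaining agonist calcium response no higher than 100% minus 3 SD of agonist-only control wells, with starting fluorescence near control levels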;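 note: agonist BAM8-22 given at a near maximal EC90 to ECmax level; peak minus minimum fluorescence divided by baseline after agonist addition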
HEK293 Ca flux: counter-screen for MrgX1 antagonists: effect in parental HEK293 cells; AID 624111; fluorescence ratio F(max-min)/F0 at 10 µM; hit rate 2% among 4,000; Fluo-4 calcium fluorescence, FDSS; shares compounds with MrgX1 antag;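 active = duplicate-averaged calcium fluorescence ratio at least three times the standard deviation of buffer wells, a nonspecific response in parental cells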
HEK293 Ca counter: counter-screen for MrgX1 allosteric activators: effect in parental HEK293 cells; hit rate 0.4% among 4,000; AID 624114; parental HEK293 calcium flux, Fluo-4 fluorescence ratio; active compounds read high; fluorescence ratio F(max-min)/F0 at 10 µM; shares compounds with MrgX1 antag;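 active = calcium fluorescence ratio, averaged over duplicates, at least 3 SD of the buffer-well ratio, meaning a nonspecific response in receptor-free cells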;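 note: untransfected parental HEK293 lacking MrgX1 used as counterscreen for MrgX1 allosteric activators; fluorescence change taken during the second addition on a kinetic imager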
HEK293 Ca cntr2: activity in parental HEK293 cells lacking MrgX1 receptor | Fluo-4 calcium fluorescence (FDSS); active compounds read high | hit rate 8.7% among 4,000 | fluorescence ratio F(max-min)/F0 at 10 µM | shares compounds with MrgX1 antag;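 active = calcium fluorescence ratio at least three times the spread of buffer wells, meaning a non-specific response in parental cells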
* hit, by the source's call. This is a sample that favours compounds with a hit; in the whole collection about 3.5% have one here.

How did O=C(O)c1ccc(N2N=C(c3ccccc3)CC2c2ccccc2)cc1 (stereo unspecified) do in these assays?
RGS4 pot: inactive; MrgX1 antag: inactive; MrgX1 ag: inactive; MrgX1 allo act: inactive; RGS4 block: inactive

Results for CCOc1ccc(NC(=O)CC2C(=O)NCCN2C(=O)Nc2ccccc2)cc1 (stereo unspecified) ?
RGS4 pot: inactive; MrgX1 antag: inactive; MrgX1 ag: inactive; MrgX1 allo act: inactive; RGS4 block: inactive

How did CCSc1nnc2n(-c3ccc(OC)cc3)c(=O)c3c4c(sc3n12)CCCC4 do in these assays?
RGS4 pot: inactive; MrgX1 antag: inactive; MrgX1 ag: inactive; MrgX1 allo act: inactive; RGS4 block: inactive

What do the screens show for `Cc1ccc2c(c1)N(C(=O)CCC(=O)NCCCN1CCN(C)CC1)CCO2`?
RGS4 pot: inactive; MrgX1 antag: -8.7*; MrgX1 ag: inactive; MrgX1 allo act: inactive; RGS4 block: inactive; MrgX1 antag conf: inactive; HEK293 Ca flux: inactive; HEK293 Ca counter: inactive; HEK293 Ca cntr2: inactive

Results for Cc1ccc(NS(=O)(=O)c2cccc(C(=O)N3CCCCCC3)c2)cc1 ?
RGS4 pot: inactive; MrgX1 antag: -5.5*; MrgX1 ag: inactive; MrgX1 allo act: inactive; RGS4 block: inactive; MrgX1 antag conf: inactive; HEK293 Ca flux: inactive; HEK293 Ca counter: inactive; HEK293 Ca cntr2: inactive

How did CCOc1cc(C(=O)Nn2cnnc2)cc(OCC)c1OCC do in these assays?
RGS4 pot: inactive; MrgX1 antag: -4.6*; MrgX1 ag: inactive; MrgX1 allo act: inactive; RGS4 block: inactive; MrgX1 antag conf: inactive; HEK293 Ca flux: inactive; HEK293 Ca counter: inactive; HEK293 Ca cntr2: inactive

What do the screens show for `CCCN1CCN(CCCNC(=O)c2cc3c(=O)oc4ccc(C)cc4c3s2)CC1`?
RGS4 pot: inactive; MrgX1 antag: inactive; MrgX1 ag: inactive; MrgX1 allo act: inactive; RGS4 block: inactive

Results for O=C(O)c1ccc(NC(=S)NC(=O)c2ccc(-c3ccccc3)cc2)cc1 ?
RGS4 pot: inactive; MrgX1 antag: -5.2*; MrgX1 ag: inactive; MrgX1 allo act: inactive; RGS4 block: inactive; MrgX1 antag conf: 82%*; HEK293 Ca flux: inactive; HEK293 Ca counter: inactive; HEK293 Ca cntr2: inactive

How did COc1cc(NC(=O)CN2C(=O)C(C)N(c3ccc(C)cc3)C2=O)cc(OC)c1 (stereo unspecified) do in these assays?
RGS4 pot: inactive; MrgX1 antag: -6.5*; MrgX1 ag: inactive; MrgX1 allo act: inactive; RGS4 block: inactive; MrgX1 antag conf: inactive; HEK293 Ca flux: inactive; HEK293 Ca counter: inactive; HEK293 Ca cntr2: inactive

Results for Cc1cc(NC(=O)CSc2nnc(C3CC3)n2N)c([N+](=O)[O-])cc1C ?
RGS4 pot: inactive; MrgX1 antag: inactive; MrgX1 ag: inactive; MrgX1 allo act: inactive; RGS4 block: inactive

What do the screens show for `Cc1nc2sc3c(c2c(=O)o1)CC(C)(C)OC3`?
RGS4 pot: inactive; MrgX1 antag: -6.1*; MrgX1 ag: inactive; MrgX1 allo act: inactive; RGS4 block: inactive; MrgX1 antag conf: inactive; HEK293 Ca flux: inactive; HEK293 Ca counter: inactive; HEK293 Ca cntr2: inactive

How did N#Cc1cc(NC2CCCC2)c([N+](=O)[O-])cc1C#N do in these assays?
RGS4 pot: inactive; MrgX1 antag: -12*; MrgX1 ag: inactive; MrgX1 allo act: inactive; RGS4 block: inactive; MrgX1 antag conf: inactive; HEK293 Ca flux: inactive; HEK293 Ca counter: inactive; HEK293 Ca cntr2: inactive
